High-throughput results from PubChem.
FN deposition inh: fibronectin deposition inhibition | inhibition, % at 12.6 µM | AH1F fibroblasts, Alexa488-fibronectin deposition fluorescence, overnight | 350,000 tested, 0.086% active;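 active means mean inhibition across replicates of 30% or more, regardless of how many single replicates reach that level; inconclusive means mean under 30% yet at least half of replicates reach 30%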;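 further: positive control wells lacked labelled fibronectin entirely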
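Schedule: 1 h cell adhesion before compound, then overnight fibronectin incubation; test system: AH1F fibroblast monolayer depositing Alexa488-labelled fibronectin into matrix; quantity: 10000 AH1F cells per well; probe or stimulus: fluorescent fibronectin at 24 nM final; signal: fluorescence, ex 485 nm, em 525 nm; evaluation: percent inhibition as loss of matrix-bound fibronectin fluorescence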
ARNT TACC3 PPI: disrupts binding between human ARNT and TACC3. inhibition, % at 9.99 µM. AlphaScreen His-ARNT PAS-B/GST-TACC3 binding, luminescence; TACC3 fragment carries E629A point mutation. AID 623870. 390,000 tested, 0.66% active;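 active means mean inhibition of replicates at least 50% and at least half of replicates each reaching 50%; inconclusive means half or more replicates reach 50% but mean below 50%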;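 further: 0% = complete ARNT plus TACC3 wells and 100% = ARNT alone without TACC3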
XiGFP reactiv: reactivates the inactive X chromosome in mouse fibroblasts. XiGFP mouse fibroblasts, % GFP-positive cells imaging, 3 d; cells co-treated with 5-aza-dC sensitizer; scaled so ellipticine positive control = 100%. 360,000 tested, 0.055% active. AID 743238. activation, % at 7.58 µM;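 active means mean normalized replicate activation at least 10% and every replicate at or above 10%; inconclusive means only one of the two criteria met; inactive means mean below 10% and not all replicates reach 10%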;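 further: 0% = median of on-plate neutral control wells and 100% = ellipticine 6 µM median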
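Schedule: 3 d treatment, 15 min room-temperature fixation; system: 68-5-11 XiGFP fibroblast line; buffer or medium: DMEM plus 5-aza-dC sensitizer; control set: ellipticine 6 µM positive control; compound: one concentration, pinned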
DENV2 CPE: inhibitors of DENV2 cytopathic effect | DENV2-infected cells, cytopathic effect rescue, plate reader | CPE inhibition, % at 9.99 µM | 350,000 tested, 1.7% active; in the data active means CPE inhibition above about 20%, passing the limit was not always enough; inconclusive means no clear call, values can overlap the other calls; tested in BHK-21 cells;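 further: 0% = median of neutral control wells and 100% = median of positive control wells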
SIRT5 inh: blocks human SIRT5 desuccinylation of peptide; Q9NXA8; Purified SirT5, succinyl-peptide AMC, trypsin-coupled fluorescence; inhibition, % at 15 µM; 330,000 tested, 1.1% active; AID 652115; in the data active means inhibition above about 15%; inconclusive means no clear call, values can overlap the other calls
Target sequence (Q9NXA8 whole entry, looked up): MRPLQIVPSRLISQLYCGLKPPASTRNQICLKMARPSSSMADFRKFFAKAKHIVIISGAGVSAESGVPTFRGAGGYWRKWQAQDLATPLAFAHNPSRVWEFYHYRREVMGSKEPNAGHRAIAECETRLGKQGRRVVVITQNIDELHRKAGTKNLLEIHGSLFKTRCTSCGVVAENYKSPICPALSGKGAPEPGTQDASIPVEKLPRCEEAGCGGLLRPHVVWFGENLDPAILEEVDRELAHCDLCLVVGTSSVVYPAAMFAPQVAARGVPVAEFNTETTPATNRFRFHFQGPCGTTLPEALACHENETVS
FGF22 binding: FGF22 (human) thermal shift binding; Q9HCT0; recombinant FGF22 thermal shift, SYPRO orange fluorescence; percent of sucrose octasulfate shift, DMSO zero; activity (Tm shift, normalised), % at 9.99 µM; 340,000 tested, 1.5% active;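 active means mean Tm shift, scaled 0 neutral to 100 positive control, at about 1.3% or above, every replicate too, limit read from the data; inconclusive means no clear call, values can overlap the other calls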
Target sequence (Q9HCT0 whole entry, looked up): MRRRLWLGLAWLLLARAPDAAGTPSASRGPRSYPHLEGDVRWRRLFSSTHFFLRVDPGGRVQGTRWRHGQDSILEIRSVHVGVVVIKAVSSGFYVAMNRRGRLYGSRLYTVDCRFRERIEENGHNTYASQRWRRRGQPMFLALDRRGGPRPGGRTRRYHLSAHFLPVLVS
* hit, by the source's call; ? = inconclusive; . = not tested or not shown; ! = not active in a repeat. An excerpt weighted towards active compounds, which were near 3.8% of everything screened.

SMILES | FN deposition inh | ARNT TACC3 PPI | XiGFP reactiv | DENV2 CPE | SIRT5 inh | FGF22 binding
O=C(Nc1ccccc1C(=O)O)c1cc(S(=O)(=O)Nc2ccccc2)ccc1Cl | 13.4 | 6.1 | 0.0 | 1.1 | 23.2* | 2.8*
Brc1ccc(-c2nn3c(-c4ccco4)nnc3s2)o1 | 11.1 | -21.1 | . | . | . | .
O=C(N/N=C/c1ccc(N2CCOCC2)c([N+](=O)[O-])c1)c1ccc(F)cc1 | 3.2 | 4.3 | . | . | . | .
Cn1cccc1/C=C1\SC(=S)N(NC(=O)c2ccccc2O)C1=O | 16.4 | 12.3 | -0.1 | 5.2 | 5.1 | 0.1
O=C(c1cc2cc(Cl)ccc2[nH]1)N1CCN(c2ccc(F)cc2)CC1 | 0.4 | -1.3 | 0.0 | 2.7 | 0.9 | -0.2
COc1ccc2c3c([nH]c2c1)[C@@H](CO)N(Cc1nccs1)CC31CN(C(=O)C2CCCCC2)C1 | . | . | 0.3 | . | . | .
COc1ccc(NC(=O)N(C)C[C@H]2OCCCC[C@H](C)Oc3ccc(NS(=O)(=O)c4cn(C)cn4)cc3C(=O)N([C@H](C)CO)C[C@@H]2C)cc1 | -1.3 | 6.4 | 0.1 | 25.2*! | -0.3 | -0.2
C[C@H](CO)N1C[C@H](C)[C@@H](CN(C)CC2CC2)Oc2ccc(NC(=O)Nc3ccc4c(c3)OCO4)cc2CC1=O | . | 19.7 | 0.4 | 11.6 | 0.8 | 0.6
C[C@@H]1CN([C@H](C)CO)C(=O)c2cc(C#Cc3ccccc3F)cnc2O[C@H]1CN(C)C(=O)C1CCOCC1 | 1.7 | -7.8 | -0.2 | 34.7* | 0.5 | 0.0
O=C(NC1CCCC1)N[C@@H]1CC[C@H](CC(=O)N2CCOCC2)O[C@H]1CO | . | -5.6 | 0.1 | 6.6 | 24.9* | 0.4
CCC(=O)N1[C@H](CO)[C@H]2c3ccccc3N(S(=O)(=O)c3ccccc3F)C[C@H]21 | . | -13.6 | 0.4 | -2.2 | 1.9 | 0.5
C[C@H](CO)N1C[C@H](C)[C@H](CN(C)C(=O)NC2CCCCC2)Oc2cc(C#Cc3ccc(F)cc3)ccc2S1(=O)=O | -8.1 | 7.4 | -0.6 | 2.9 | 13.7 | 0.0
CC(C)C#Cc1ccc2c(c1)O[C@@H](CN(C)Cc1cncnc1)[C@H](C)CN([C@@H](C)CO)S2(=O)=O | 13.6 | 8.1 | -0.2 | -10.0 | 0.9 | -0.1
C[C@H]1CN([C@@H](C)CO)S(=O)(=O)c2ccc(C#CC3CC3)cc2O[C@@H]1CN(C)Cc1ccc(F)cc1 | 22.1 | 11.1 | 0.7 | 0.3 | 18.5* | -0.4
CCN(CC)CCNC(=O)c1ccc(NC(=O)/C=C/c2ccc3ccccc3n2)cc1 | . | 1.5 | 0.6 | 9.6 | -0.3 | 1.6*
COc1ccc(NC(=O)Nc2ccc3c(c2)C(=O)N([C@@H](C)CO)C[C@@H](C)[C@@H](CN(C)Cc2ccc(-c4ccccc4)cc2)O3)cc1 | . | 24.5 | 0.1 | 8.4 | 16.5* | -0.1
Cc1ccc(-c2ccc3c(c2)O[C@H](CN(C)Cc2cccnc2)[C@H](C)CN([C@@H](C)CO)S3(=O)=O)cc1 | 0.7 | 6.7 | -1.0 | -0.7 | 15.1* | -0.2
O=C(C[C@@H]1CC[C@H]2[C@@H](COC[C@@H](O)CN2Cc2cccc(-c3ccncc3)c2)O1)N1CCCCC1 | 5.5 | 16.9 | 0.0 | 28.8* | -2.4 | -0.1
COc1ccccc1CNC(=O)C[C@@H]1C=C[C@H](NC(=O)CN(C)C)[C@H](CO)O1 | . | 8.2 | 0.1 | -3.3 | 3.1 | -0.4
Cc1ccccc1S(=O)(=O)N1C[C@@H](O)COC[C@H]2O[C@H](CC(=O)N3CCOCC3)CC[C@@H]21 | -4.5 | 3.3 | 0.0 | -1.3 | -0.7 | 0.0
O=S(=O)(c1ccccc1F)N1CCCCN2[C@H](CO)[C@H](c3ccc(-c4cccnc4)cc3)[C@H]2C1 | . | 4.9 | -0.1 | -9.7 | 6.2 | -0.3
COc1ccc(NC(=O)Nc2ccc3c(c2)C(=O)N([C@@H](C)CO)C[C@@H](C)[C@H](CN(C)Cc2ccncc2)O3)cc1 | . | -17.3 | 0.1 | -1.6 | 0.2 | -0.1
CC(=O)c1cn(CC(=O)Nc2cccc(C)c2C)c2ccccc12 | 1.4 | 13.1 | 0.1 | -1.6 | 22.0* | 42.2
COCC#Cc1ccc([C@@H]2[C@@H](CO)N3C(=O)CN(C(=O)Nc4cc(F)ccc4F)C[C@H]23)cc1 | . | . | 0.1 | . | . | .
COc1ccc(S(=O)(=O)Nc2ccc3c(c2)C(=O)N([C@H](C)CO)C[C@@H](C)[C@@H](CN(C)S(C)(=O)=O)O3)cc1 | . | . | 0.0 | 3.7 | 0.8 | 0.0
SMILES | FN deposition inh | ARNT TACC3 PPI | XiGFP reactiv | DENV2 CPE | SIRT5 inh | FGF22 binding
C[C@@H]1CN([C@H](C)CO)C(=O)Cc2cc(NC(=O)Nc3ccccc3)ccc2O[C@H]1CN(C)C(=O)Nc1ccc(C(F)(F)F)cc1 | . | 3.4 | -0.1 | ? | . | -0.1
COc1ccc(-c2ccc3c(c2)[C@H]2[C@H](CCN2S(=O)(=O)c2ccccc2F)[C@@H](CO)N3)cc1 | . | 1.9 | . | -28.4 | . | -0.2
Oc1ccc(Cl)cc1Sc1cc(Cl)ccc1O | 12.8 | 6.2 | 0.1 | 0.7 | 5.2 | 2.3*
O=C(Nc1ccc2c(c1)[C@@H]1C[C@H](CC(=O)N3CCc4ccccc4C3)O[C@H](CO)[C@@H]1O2)c1ccc2c(c1)OCO2 | 5.0 | 47.6* | 0.2 | 6.8 | 1.2 | -0.4
Nc1c(/C=C2/C=CC(=O)C(O)=C2)c(=O)nc2sc(CC(=O)N3CCCC3)nn12 | 11.8 | 3.8 | 0.0 | 6.5 | 28.8* | -0.1
COc1ccc(NC(=O)N(C)C[C@H]2OCCCC[C@@H](C)Oc3ccc(NS(=O)(=O)c4ccc(OC)cc4)cc3C(=O)N([C@@H](C)CO)C[C@H]2C)cc1 | 2.4 | 30.6 | 0.2 | 16.1 | . | -0.2
CC1CCC(C(C)C)C(OC(=O)Cn2c(-c3ccccc3)[n+](C)c3ccccc32)C1 (configuration not stated) | 2.2 | 1.9 | 0.0 | -13.6 | 18.8*! | 0.1
COc1ccc(S(=O)(=O)Nc2ccc3c(c2)C(=O)N([C@@H](C)CO)C[C@@H](C)[C@H](CN(C)C(=O)Cc2ccccc2)OCCCC[C@@H](C)O3)cc1 | . | -1.5 | 0.1 | 2.7 | 6.6 | 0.4
COC(CNC(=O)c1ccc2c(=O)n(Cc3ccc4c(c3)OCO4)c(=S)[nH]c2c1)OC | 2.8 | -9.8 | 0.2 | -4.2 | 16.0* | 0.1
CSc1ncccc1C(=O)N1CCN(S(=O)(=O)c2cc(C)ccc2C)CC1 | 4.8 | -1.2 | 0.0 | 3.9 | 6.9 | -0.4
CC(=O)Nc1ccc(/C=N/NC(=O)CNC(=O)c2ccccc2)cc1 | 3.8 | 0.2 | 0.1 | 12.6 | -1.2 | 43.3*
O=C(OCc1cc([N+](=O)[O-])cc2c1OCOC2)c1ccccn1 | -6.9 | 4.2 | 0.3 | -7.7 | 0.7 | 43.0*
COc1cccc(N(C(=O)CCl)C(C(=O)NCCc2ccccc2)c2cccs2)c1 (configuration not stated) | 18.6 | -1.0 | . | . | . | .
O=C(Nc1cc(F)ccc1F)N[C@H]1C=C[C@@H](CC(=O)N2CCc3ccccc3C2)O[C@H]1CO | -10.6 | -24.1 | -0.5 | -0.7 | 1.2 | -0.2
C(=N/Nc1nccs1)/c1cccnc1 | 2.4 | -5.4 | 0.0 | 5.1 | 19.2* | 0.4
CN(C)C(=O)c1ccc(-c2ccc([C@@H]3[C@@H](CO)N(C(=O)C4CCCC4)[C@H]3C#N)cc2)cc1 | 2.3 | 3.2 | 0.0 | 29.0* | 5.6 | -0.2
CN(c1ccc(-c2csc(NC(=O)CCCc3nc4ccccc4c(=O)[nH]3)n2)cc1)S(C)(=O)=O | -0.3 | . | 0.0 | 0.6 | . | 44.0*
COc1ccc2ccccc2c1-c1sc(Nc2ccccc2)n[n+]1-c1ccc(F)cc1 | 1.4 | 20.3 | 0.0 | 51.5* | . | -0.2
